Results as given in ChEMBL document CHEMBL1629527, “In vitro antifungal activities of bis(alkylpyridinium)alkane compounds against pathogenic yeasts and molds” (Antimicrob Agents Chemother, 2010).

How the values were obtained:
Cryptococcus neoformans [1] = assay: Antifungal activity against Cryptococcus neoformans after 24 to 72 hrs by broth microdilution method; assay type: functional
Summary of the method: (§1)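 Broth microdilution MIC per CLSI M27-A3 (yeasts) or M38-A2 (molds). RPMI 1640 with L-glutamine, without bicarbonate, buffered to pH 7.0 with 0.165 M MOPS. Final test range for the compounds was 0.175–87.5 μM. Incubation at 35°C with visual reading at 24–72 h. MIC was the lowest concentration giving 100% inhibition versus the growth control (azoles 50% or 100%, by organism). Each isolate was run in duplicate in two independent experiments.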

[2] = tested on: Cryptococcus gattii species complex; assay: Antifungal activity against Cryptococcus gattii after 24 to 72 hrs by broth microdilution method; assay type: functional, Cryptococcus bacillisporus; summary of the method: as §1
Candida tropicalis [3] = assay: Antifungal activity against Candida tropicalis after 48 to 72 hrs; assay type: functional
Summary of the method: (§2)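 MFC: after the MIC read, 30-μl aliquots from each well without visible growth were plated onto Sabouraud dextrose agar and incubated at 35°C. Reading was at 48–72 h for yeasts and up to 7 days for molds. MFC was the lowest concentration with no colonies.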

Nakaseomyces glabratus [4] = assay: Antifungal activity against Candida glabrata after 48 to 72 hrs; assay type: functional; summary of the method: as §2
Candida parapsilosis [5] = assay: Antifungal activity against Candida parapsilosis after 48 to 72 hrs; assay type: functional; summary of the method: as §2
Pichia kudriavzevii [6] = assay: Antifungal activity against Candida krusei after 48 to 72 hrs; assay type: functional; summary of the method: as §2
Candida dubliniensis [7] = assay: Antifungal activity against Candida dubliniensis after 48 to 72 hrs; assay type: functional; summary of the method: as §2
Clavispora lusitaniae [8] = assay: Antifungal activity against Candida lusitaniae after 48 to 72 hrs; assay type: functional; summary of the method: as §2
[9] = tested on: Cryptococcus gattii species complex; assay: Antifungal activity against Cryptococcus gattii after 48 to 72 hrs; assay type: functional, Cryptococcus bacillisporus; summary of the method: as §2
[10] = Toxicity against human erythrocytes assessed as hemolysis; assay type: cell-based, Erythrocyte
Rhizopus arrhizus [11] = assay: Antifungal activity against Rhizopus oryzae 05-203111 after 48 to 72 hrs; assay type: functional
Summary of the method: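 After the broth microdilution MIC read, suspension from every well without visible growth was plated onto Sabouraud dextrose agar and incubated at 35°C, up to 7 days for molds. MFC was taken as the lowest drug concentration with no colonies.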

Pichia kudriavzevii [12] = assay: Antifungal activity against Candida krusei after 24 to 72 hrs by broth microdilution method; assay type: functional; summary of the method: as §1
Candida dubliniensis [13] = assay: Antifungal activity against Candida dubliniensis after 24 to 72 hrs by broth microdilution method; assay type: functional; summary of the method: as §1
[14] = tested on: Meyerozyma guilliermondii; assay: Antifungal activity against Candida guilliermondii after 24 to 72 hrs by broth microdilution method; assay type: functional; summary of the method: as §1
Cryptococcus neoformans [15] = assay: Antifungal activity against Cryptococcus neoformans 05-202523 after 48 to 72 hrs; assay type: functional; summary of the method: as §2
Exophiala spinifera = assay: Antifungal activity against Exophiala spinifera 03-200803 after 24 to 72 hrs by broth microdilution method; assay type: functional
Summary of the method: (§3)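 Mold isolates subcultured on potato dextrose agar, then tested by CLSI M38-A2 broth microdilution in RPMI 1640 (L-glutamine, no bicarbonate) buffered to pH 7.0 with 0.165 M MOPS. Compounds were dissolved in water and tested at a final 0.175–87.5 μM. Plates were incubated at 35°C. MIC was read visually as the lowest concentration giving 100% inhibition versus the growth control. Each isolate was run in duplicate in two independent experiments.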

Fusarium solani = assay: Antifungal activity against Fusarium solani 04-203102 after 24 to 72 hrs by broth microdilution method; assay type: functional; summary of the method: as §3
Rhizopus arrhizus [16] = assay: Antifungal activity against Rhizopus oryzae 05-203111 after 24 to 72 hrs by broth microdilution method; assay type: functional; summary of the method: as §3
Aspergillus fumigatus [17] = assay: Antifungal activity against Aspergillus fumigatus 05-203114 after 24 to 72 hrs by broth microdilution method; assay type: functional; summary of the method: as §1
Aspergillus flavus [18] = assay: Antifungal activity against Aspergillus flavus ATCC 204304 after 24 to 72 hrs by broth microdilution method; assay type: functional; summary of the method: as §1
Aspergillus flavus [19] = assay: Antifungal activity against Aspergillus flavus 05-203758 after 24 to 72 hrs by broth microdilution method; assay type: functional; summary of the method: as §1
Aspergillus terreus = assay: Antifungal activity against Aspergillus terreus 05-202844 after 24 to 72 hrs by broth microdilution method; assay type: functional; summary of the method: as §1
Lomentospora prolificans = assay: Antifungal activity against Scedosporium prolificans 05-203060 after 24 to 72 hrs by broth microdilution method; assay type: functional; summary of the method: as §3
Scedosporium apiospermum = assay: Antifungal activity against Scedosporium apiospermum 05-203100 after 24 to 72 hrs by broth microdilution method; assay type: functional; summary of the method: as §3
[20] = tested on: Cunninghamella bertholletiae; assay: Antifungal activity against Cunninghamella bertholletiae 99-12187 after 24 to 72 hrs by broth microdilution method; assay type: functional; summary of the method: as §1
Lichtheimia corymbifera = assay: Antifungal activity against Absidia corymbifera 04-200170 after 24 to 72 hrs by broth microdilution method; assay type: functional; summary of the method: as §1
Aspergillus fumigatus [21] = assay: Antifungal activity against Aspergillus fumigatus ATCC 204305 after 24 to 72 hrs by broth microdilution method; assay type: functional; summary of the method: as §1
[22] = tested on: Cryptococcus gattii species complex; assay: Antifungal activity against Cryptococcus gattii 05-200122 after 24 to 72 hrs by broth microdilution method; assay type: functional, Cryptococcus bacillisporus; summary of the method: as §1
Cryptococcus neoformans [23] = assay: Antifungal activity against Cryptococcus neoformans 05-202523 after 24 to 72 hrs by broth microdilution method; assay type: functional; summary of the method: as §1
Candida tropicalis [24] = assay: Antifungal activity against Candida tropicalis 04-202361 after 24 to 72 hrs by broth microdilution method; assay type: functional; summary of the method: as §1
Nakaseomyces glabratus [25] = assay: Antifungal activity against Candida glabrata 04-202345 after 24 to 72 hrs by broth microdilution method; assay type: functional; summary of the method: as §1
Candida parapsilosis [26] = assay: Antifungal activity against Candida parapsilosis 04-202398 after 24 to 72 hrs by broth microdilution method; assay type: functional; conditions: Lodderomyces parapsilosis; summary of the method: as §1
Pichia kudriavzevii [27] = assay: Antifungal activity against Candida krusei 04-202328 after 24 to 72 hrs by broth microdilution method; assay type: functional; summary of the method: as §1
Pichia kudriavzevii [28] = assay: Antifungal activity against Candida krusei ATCC 6258 after 24 to 72 hrs by broth microdilution method; assay type: functional; summary of the method: as §1
Candida albicans [29] = assay: Antifungal activity against Candida albicans ATCC 10231 after 24 to 72 hrs by broth microdilution method; assay type: functional; summary of the method: as §1
Candida albicans [30] = assay: Antifungal activity against Candida albicans ATCC 90028 after 24 to 72 hrs by broth microdilution method; assay type: functional; summary of the method: as §1
Clavispora lusitaniae [31] = assay: Antifungal activity against Candida lusitaniae after 24 to 72 hrs by broth microdilution method; assay type: functional; summary of the method: as §1
[32] = Antifungal activity against Exophiala jeanselmei 03-200268 after 24 to 72 hrs by broth microdilution method; assay type: functional; summary of the method: as §1

MIC (Cryptococcus neoformans [1]): 3.83 µg/mL
MIC50 (Cryptococcus neoformans [1]): 2.94 µg/mL
MIC90 (Cryptococcus neoformans [1]): 5.87 µg/mL
MIC [2]: 1.81 µg/mL
MIC50 [2]: 1.48 µg/mL
MIC90 [2]: 2.94 µg/mL
MIC (Pichia kudriavzevii [12]): 3.38 µg/mL
MIC50 (Pichia kudriavzevii [12]): 2.94 µg/mL
MIC90 (Pichia kudriavzevii [12]): 5.87 µg/mL
MIC (Candida dubliniensis [13]): 2.22 µg/mL
MIC50 (Candida dubliniensis [13]): 1.47 µg/mL
MIC90 (Candida dubliniensis [13]): 2.93 µg/mL
MIC [14]: 1.69 µg/mL
MIC50 [14]: 1.47 µg/mL
MIC90 [14]: 1.47 µg/mL
MIC (Exophiala spinifera): 0.74 µg/mL
MIC (Fusarium solani): 47.3 µg/mL
MIC (Rhizopus arrhizus [16]): 5.9 µg/mL
MIC (Aspergillus fumigatus [17]): > 47.3 µg/mL
MIC (Aspergillus flavus [18]): > 47.3 µg/mL
MIC (Aspergillus flavus [19]): > 47.3 µg/mL
MIC (Aspergillus terreus): 1.48 µg/mL
MIC (Lomentospora prolificans): 1.48 µg/mL
MIC (Scedosporium apiospermum): 11.8 µg/mL
MIC [20]: > 47.3 µg/mL
MIC (Lichtheimia corymbifera): > 47.3 µg/mL
MIC (Aspergillus fumigatus [21]): > 47.3 µg/mL
MIC [22]: 1.48 µg/mL
MIC (Cryptococcus neoformans [23]): 11.8 µg/mL
MIC (Candida tropicalis [24]): 1.48 µg/mL
MIC (Nakaseomyces glabratus [25]): 1.5 µg/mL
MIC (Candida parapsilosis [26]): 47.3 µg/mL
MIC (Pichia kudriavzevii [27]): 11.8 µg/mL
MIC (Pichia kudriavzevii [28]): 5.9 µg/mL
MIC (Candida albicans [29]): 1.48 µg/mL
MIC (Candida albicans [30]): 1.48 µg/mL
MIC (Clavispora lusitaniae [31]): 2.74 µg/mL
MIC50 (Clavispora lusitaniae [31]): 2.93 µg/mL
MIC90 (Clavispora lusitaniae [31]): 2.93 µg/mL
MIC [32]: 5.9 µg/mL
Compound: C=CCCCc1cc[n+](CCCCCCCCCCCC[n+]2ccc(CCCC=C)cc2)cc1.[Cl-].[Cl-]
MFC50 (Candida tropicalis [3]): 0.75 µg/mL
MFC90 (Candida tropicalis [3]): 1.47 µg/mL
MFC (Candida tropicalis [3]; Candida tropicalis): 0.37 µg/mL
MFC50 (Nakaseomyces glabratus [4]): 1.47 µg/mL
MFC90 (Nakaseomyces glabratus [4]): 5.87 µg/mL
MFC (Nakaseomyces glabratus [4]; Nakaseomyces glabratus): 0.75 µg/mL
MFC50 (Candida parapsilosis [5]): 23.5 µg/mL
MFC90 (Candida parapsilosis [5]): 23.5 µg/mL
MFC (Candida parapsilosis [5]; Lodderomyces parapsilosis): 23.5 µg/mL
MFC50 (Pichia kudriavzevii [6]): 5.87 µg/mL
MFC90 (Pichia kudriavzevii [6]): 11.74 µg/mL
MFC (Pichia kudriavzevii [6]; Pichia kudriavzevii): 0.75 µg/mL
MFC50 (Candida dubliniensis [7]): 2.93 µg/mL
MFC90 (Candida dubliniensis [7]): 2.93 µg/mL
MFC (Candida dubliniensis [7]; Candida dubliniensis): 1.47 µg/mL
MFC50 (Clavispora lusitaniae [8]): 2.93 µg/mL
MFC90 (Clavispora lusitaniae [8]): 5.87 µg/mL
MFC (Clavispora lusitaniae [8]; Clavispora lusitaniae): 1.47 µg/mL
MFC50 [9]: 2.94 µg/mL
MFC90 [9]: 2.94 µg/mL
MFC ([9]; Cryptococcus gattii species complex): 2.94 µg/mL
HC50 [10]: > 129 µM
IC50 [10]: > 48 µM
MFC (Rhizopus arrhizus [11]): 23.7 µg/mL
MFC (Cryptococcus neoformans [15]): 23.7 µg/mL
